Cytotoxicity data for 71 molecules are collected here from ChEMBL document CHEMBL4513216, “Probing the Open Global Health Chemical Diversity Library for Multistage-Active Starting Points for Next-Generation Antimalarials” (ACS Infect Dis, 2020).

The series in a line: Toxicity liver stage against HepG2, at 10uM. The format is cell-based. Details: test concentration 10 uM, cell line HepG2-A16-CD81EGFP. As to conditions: human, HepG2-A16-CD81EGFP cells; read-out: INHIBITION
An outline of the steps: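 Uninfected HepG2-A16-CD81EGFP cells, 3 × 10^3 per well, 1536-well, plated on prespotted compound at 10 μM final, parasite-free screening media added to match infected plates; puromycin 10 μM positive, DMSO 0.5% negative; run in parallel with 48 h PbLuc assay at 37 °C, 5% CO2; viability by CellTiter-Glo luminescence, normalized to controls.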
As for `CN(Cc1noc2c1CCCC2)C(=O)Nc1cccc(S(N)(=O)=O)c1`, the cytotoxicity at 10 µM was -4.32%.

For `Cn1cc(CN2CC[C@@H]3[C@@H]2CCN3Cc2ccc3c(c2)OCO3)cn1`, the cytotoxicity at 10 µM is -3.63%.

In the case of `CCCN1CCC(c2nc3ccc(-c4cccc(OC)c4)cn3n2)CC1`, the cytotoxicity at 10 µM was -113%. Take `CCOc1ccc(C(=O)N2C[C@@H]3CC[C@H]2CN(C)C3)cc1OCC`: the cytotoxicity at 10 µM is -15.7%. Consider `CCc1nc(CN2CCc3c(ncn3C3CC3)C2)cs1`, for which the cytotoxicity at 10 µM is -1.59%.

As to `Cn1ccnc1CN1CCN(CC2CC2)[C@@H]2CS(=O)(=O)C[C@@H]21`, the cytotoxicity at 10 µM amounted to 1.02%. As for `CC(C)C(NC(=O)c1ccc(=O)[nH]c1)c1nnc2n1CCNCC2` (stereo unspecified), the cytotoxicity at 10 µM was -1.86%.

As for `Cc1ccc(S(=O)(=O)NC(=O)C2(c3ccccc3)CCC2)c(C)c1`, the cytotoxicity at 10 µM worked out at 13.5%. Take `CN(CC(=O)N1CCCC1Cn1cccn1)Cc1ccccc1` (stereo unspecified): the cytotoxicity at 10 µM was -2.12%. As to `Cc1cc(NCCc2nnc(N)s2)nc(-c2cccnc2)n1`, the cytotoxicity at 10 µM was -5.44%. As to `CC(C)c1nn(C)c(N(C)C)c1CNC1CCN(CC2CC2)CC1`, the cytotoxicity at 10 µM was found to be 8.96%. In the case of `O=c1c2sccc2nc2n1CCN(Cc1cccs1)CC2`, the cytotoxicity at 10 µM is 4.27%.

Take `CC(C(=O)NCC(F)(F)F)N1CCC(N2CCN(C)C2=O)CC1` (stereo unspecified): the cytotoxicity at 10 µM amounted to 5.11%.

Regarding `CC(=O)N(CCc1nc(-c2cc(C(N)=O)co2)cs1)C(C)C`, the cytotoxicity at 10 µM was -4.91%. Take `Cc1ccc(CNCCC(O)(c2nccn2C)C(F)(F)F)o1` (stereo unspecified): the cytotoxicity at 10 µM is 1.18%.

Consider `CS(=O)(=O)N1CCCC(C(=O)Nc2cnn(COCC(F)(F)F)c2)C1` (stereo unspecified), for which the cytotoxicity at 10 µM was -11.5%. On to `CCC(=O)c1ccccc1NN1c2ccccc2C(=O)C1(C)OC` (stereo unspecified), for which the cytotoxicity at 10 µM stood at 8.57%.

`COc1ccccc1-c1nnc([C@H]2CCN(C(=O)C3CC3)C2)o1`: the cytotoxicity at 10 µM worked out at 0.734%. The value for `O=C(c1cc(-c2ccco2)nc2c(Cl)cccc12)N1CCS(=O)(=O)CC1` was -1.99%; that for `Cc1nc(CNCC2Cn3nncc3CO2)cs1` (stereo unspecified) was -93.2%. The value for `O=C(Nc1ccc2occc2c1)N1CCCC(O)(CO)CC1` (stereo unspecified) was -0.735%. `Cc1ccc(CNC(=O)c2nn(C)c3c2CS(=O)(=O)CC3)o1`: the cytotoxicity at 10 µM came out at 6.14%. As to `CN(CCCc1cnn(C)c1)C(=O)C1COc2ccccc2C1` (stereo unspecified), the cytotoxicity at 10 µM was -5.91%. The value for `C=C(C)CN(CC)S(=O)(=O)c1c(F)cc(NC(C)=O)cc1F` was -47.1%; that for `COc1cc2c(cc1OC)CN(Cc1ncccc1C(=O)O)CC2` was 5.31%. Take `Cc1cc(CN(Cc2ccccc2)CC(O)c2cccs2)on1` (stereo unspecified): the cytotoxicity at 10 µM is 5.29%. As for `CN(Cc1cc(-c2ccccc2)no1)CC1CCCN1c1cccnn1` (stereo unspecified), the cytotoxicity at 10 µM is -9.09%. Take `Cn1nc(-c2ccccc2)cc1[C@H]1CN2CC[C@H]1C[C@@H]2CNS(C)(=O)=O`: the cytotoxicity at 10 µM came to 1.82%. Take `O=C(NCCCn1cccn1)N1CCCC1c1cccs1` (stereo unspecified): the cytotoxicity at 10 µM was -2.39%. `COc1cccc(CN2CCCC(c3nn(C)c4nccnc34)C2)c1` (stereo unspecified): the cytotoxicity at 10 µM was -11.2%. The value for `Cc1nc(CN2CCc3cnc(C(C)C)nc3C2)oc1C` was 0.479%. Take `COc1ccc(CN2CC[C@H](c3nnc(-c4ccco4)o3)C2)cc1`: the cytotoxicity at 10 µM came to 0.0623%.

For `Cc1nn2cccnc2c1C(=O)NCc1ccccc1OC1CCC1`, the cytotoxicity at 10 µM is -46.4%. The value for `O=C(Cc1ccc(F)c(F)c1)NC1COc2ccccc2C1=O` (stereo unspecified) was 4.61%. With `CC1(C)OCC(CNC(=O)c2cnn(-c3ccc(Cl)cc3)c2N)O1` (stereo unspecified), the cytotoxicity at 10 µM is 2.31%. As for `Cc1nc2n(n1)CC(NCC(=O)NCCC1=CCCCC1)CC2` (stereo unspecified), the cytotoxicity at 10 µM was -9.36%.

Turning to `CN(C)C(=O)[C@@H]1C[C@H]2OCC[C@H]2N(CCOc2ccc(Cl)cc2)C1`, the cytotoxicity at 10 µM was -124%. Consider `Cc1ccc(C(=O)N2CCCC(c3[nH]ncc3S(C)(=O)=O)C2)s1` (stereo unspecified), for which the cytotoxicity at 10 µM was -10.6%. The value for `c1ccc(CN2CCCC2Cn2cncn2)nc1` (stereo unspecified) was -10.8%; that for `Cc1ccnc(C(NC(=O)c2sc(C)nc2C)C2CC2)n1` (stereo unspecified) was -11%. `COCCC1(CO)CCCN(Cc2ccncc2)C1` (stereo unspecified): the cytotoxicity at 10 µM is -141%. With `Cc1nc(CN2CCCC(NCc3cnn(C)c3)C2)no1` (stereo unspecified), the cytotoxicity at 10 µM is -2.53%. The value for `Cc1ccc(CC(=O)N2CCCN(Cc3nccn3C)CC2)cn1` was -22.3%; that for `COc1ccccc1COCC(O)CN1CC(n2cccn2)C1` (stereo unspecified) was -6.25%; that for `CCN1CCN(C(=O)C(C)n2cc(Br)cn2)CC1` (stereo unspecified) was 6.39%. For `c1ccc(OCC2C[C@@H]3[C@@H](C2)OCCN3CC2CCOCC2)nc1` (stereo partly specified), the cytotoxicity at 10 µM stood at 2.75%. As for `CC(C)(C)c1nnc(CN2CCC(c3cc4ccccc4[nH]3)CC2)o1`, the cytotoxicity at 10 µM stood at 24.3%. As for `CCC(CNS(=O)(=O)c1c[nH]cn1)Oc1ccccc1F` (stereo unspecified), the cytotoxicity at 10 µM is 7.22%. As for `COc1ccc(Cl)cc1S(=O)(=O)N(C)CC(=O)Nc1cccnc1`, the cytotoxicity at 10 µM worked out at 0.192%. Take `CC(C)C(O)CNC(=O)Nc1ccc(F)c(Cl)c1` (stereo unspecified): the cytotoxicity at 10 µM amounted to 5.6%. As for `Cc1ccc(C(=O)N(C)CCNS(C)(=O)=O)cc1Br`, the cytotoxicity at 10 µM is -45.8%. As to `Cc1cc(C(=O)NCCC2CN(C)CCO2)c2cccc(C)c2n1` (stereo unspecified), the cytotoxicity at 10 µM was -2.94%. In the case of `CCc1cc(NCCCC2CCOC2)n2nccc2n1` (stereo unspecified), the cytotoxicity at 10 µM is 5.04%. On to `CC1CCCN(S(=O)(=O)NCc2ccccc2Cn2cncn2)C1` (stereo unspecified), for which the cytotoxicity at 10 µM came to 1.55%.

For the molecule `Cc1cnc(CN(C)C2CCN(Cc3nc4ccccc4n3C)C2)o1` (stereo unspecified), the cytotoxicity at 10 µM stood at 2.57%.

As to `c1ccc(Cc2nnc(CN3CCOC(Cn4cccn4)C3)o2)cc1` (stereo unspecified), the cytotoxicity at 10 µM was -8.48%. Turning to `O=S1(=O)COCCN1CCCOc1ccc(F)cc1`, the cytotoxicity at 10 µM came to 3.57%. Consider `Cn1ccnc1C(=O)N1CCC2(CCCN2CC2CC2)CC1`, for which the cytotoxicity at 10 µM came out at 8.31%. The value for `COCCCNC(=O)Nc1cccc2c1CCN(S(C)(=O)=O)C2` was 2.87%; that for `Cc1c[nH]nc1C1CCCCN1C(=O)CC1(O)CCCCC1` (stereo unspecified) was -2.92%; that for `Cc1nc(Nc2ncccn2)cc(C2CCCN2Cc2ncc[nH]2)n1` (stereo unspecified) was -15.3%. For `CCCc1cc(=O)[nH]c(-c2ccccc2CN(C)CCn2cccn2)n1`, the cytotoxicity at 10 µM is -1.41%.

Regarding `Cc1nc(CNC(=O)CCCc2cccs2)no1`, the cytotoxicity at 10 µM was -46.8%.

On to `COCCC(=O)N1CCC2(CCN(Cc3cccc(F)c3)CC2)C1`, for which the cytotoxicity at 10 µM was -75.9%.

`CC1(C(=O)N2CCN(C3CCCC3)CC2)CNCCO1` (stereo unspecified): the cytotoxicity at 10 µM came to 6.26%.

`Cn1cc(NC(=O)N2CCC(NS(C)(=O)=O)CC2)ccc1=O`: the cytotoxicity at 10 µM is -7.05%. Turning to `Cc1cccc(CN2CC[C@H]3OCC[C@@]3(C(=O)N3CCCO3)C2)n1`, the cytotoxicity at 10 µM amounted to 0.886%.

On to `COC(=O)c1ccc(CNCc2cn(C)nc2C)cc1`, for which the cytotoxicity at 10 µM is -8.55%. With `CCN(CC1CCOC1)C(=O)c1nc(-c2ccco2)sc1C` (stereo unspecified), the cytotoxicity at 10 µM is -0.238%. Take `CC(=O)c1ccc(CN2CCCC23CCN(c2ccccn2)CC3)cc1`: the cytotoxicity at 10 µM amounted to 1.5%. For the molecule `Cc1cccc(COc2ccccc2C(=O)N2CCC(C(N)=O)CC2)c1`, the cytotoxicity at 10 µM was -7.08%.
